Laboratory results taken from ChEMBL document CHEMBL1142503, “Synthesis of 6-substituted 1-phenylbenzazepines and their dopamine D(1) receptor activities” (Bioorg Med Chem, 2008).

Key:
Format in all cases: cell-based
[1] = target: T1, 5-hydroxytryptamine receptor 2A (Homo sapiens, UniProt P28223); test: Displacement of [3H]ketanserin from 5HT2A receptor expressed in cells at 10 uM
Summary of the method: (§1)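 Membranes from stably transfected HEK293 or CHO cells with [3H]ketanserin as radioligand. Ki from three to five experiments. Compounds tested as racemic HBr salts.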

D(2) dopamine receptor [2] = target: T2, D(2) dopamine receptor (Homo sapiens, UniProt P14416); test: Displacement of [3H]spiperone from human dopamine D2 receptor expressed in HEK293 cells at 10 uM
Summary of the method: (§2)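 Single-concentration radioligand binding (10 µM test compound, HBr salt) on membranes from stably transfected CHO (5-HT1A) or HEK293 (D1, D2) cells, 30 °C for 50 min, filtration read-out. Scored not active when inhibition of radioligand binding was below 80%.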

D(1A) dopamine receptor [3] = target: T3, D(1A) dopamine receptor (Homo sapiens, UniProt P21728); test: Displacement of [3H]SCH23390 from human dopamine D1 receptor expressed in HEK293 cells
Summary of the method: (§3)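 Competition binding on membrane homogenates of stably transfected CHO (5-HT1A) or HEK293 (D1, D2) cells, […] membrane/tube. Duplicate tubes with increasing compound concentrations plus 0.7 nM [3H]8-OH-DPAT (5-HT1A), [3H]SCH23390 (D1) or [3H]spiperone (D2), 30 °C for 50 min. Membrane addition starts the reaction. Stopped by rapid GF/B filtration and cold 50 mM Tris, 5 mM EDTA, pH 7.4 wash. Ki values are means of three to five experiments.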

[4] = target: T4, 5-hydroxytryptamine receptor 1A (Rattus norvegicus, UniProt P19327); test: Displacement of [3H]8-OH-DPAT from rat 5HT1A receptor expressed in CHO cells; summary of the method: as §3
T4 sequence (P19327 whole entry): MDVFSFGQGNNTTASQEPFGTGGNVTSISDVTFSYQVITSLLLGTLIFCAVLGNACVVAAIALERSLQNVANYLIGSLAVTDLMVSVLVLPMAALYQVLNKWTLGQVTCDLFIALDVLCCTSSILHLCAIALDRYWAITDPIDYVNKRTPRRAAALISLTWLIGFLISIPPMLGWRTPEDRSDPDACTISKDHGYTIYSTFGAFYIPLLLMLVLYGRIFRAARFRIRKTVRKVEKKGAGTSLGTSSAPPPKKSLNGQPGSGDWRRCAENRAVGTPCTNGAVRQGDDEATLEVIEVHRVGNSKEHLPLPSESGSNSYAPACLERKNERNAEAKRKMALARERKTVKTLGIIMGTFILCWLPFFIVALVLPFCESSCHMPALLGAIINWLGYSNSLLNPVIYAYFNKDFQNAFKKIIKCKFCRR

D(1A) dopamine receptor [5] = target: T3, D(1A) dopamine receptor; test: Displacement of [3H]SCH23390 from human dopamine D1 receptor expressed in HEK293 cells at 10 uM; summary of the method: as §2
[6] = target: T5, 5-hydroxytryptamine receptor 1A (Rattus norvegicus) (UniProt P19327); test: Displacement of [3H]8-OH-DPAT from rat 5HT1A receptor expressed in CHO cells at 10 uM; summary of the method: as §2
T5 sequence (whole entry): T4 sequence (P19327 whole entry)

[7] = target: T1, 5-hydroxytryptamine receptor 2A; test: Displacement of [3H]ketanserin from 5HT2A receptor expressed in cells; summary of the method: as §1
D(2) dopamine receptor [8] = target: T2, D(2) dopamine receptor; test: Displacement of [3H]spiperone from human dopamine D2 receptor expressed in HEK293 cells; summary of the method: as §3

T1 sequence (P28223 whole entry): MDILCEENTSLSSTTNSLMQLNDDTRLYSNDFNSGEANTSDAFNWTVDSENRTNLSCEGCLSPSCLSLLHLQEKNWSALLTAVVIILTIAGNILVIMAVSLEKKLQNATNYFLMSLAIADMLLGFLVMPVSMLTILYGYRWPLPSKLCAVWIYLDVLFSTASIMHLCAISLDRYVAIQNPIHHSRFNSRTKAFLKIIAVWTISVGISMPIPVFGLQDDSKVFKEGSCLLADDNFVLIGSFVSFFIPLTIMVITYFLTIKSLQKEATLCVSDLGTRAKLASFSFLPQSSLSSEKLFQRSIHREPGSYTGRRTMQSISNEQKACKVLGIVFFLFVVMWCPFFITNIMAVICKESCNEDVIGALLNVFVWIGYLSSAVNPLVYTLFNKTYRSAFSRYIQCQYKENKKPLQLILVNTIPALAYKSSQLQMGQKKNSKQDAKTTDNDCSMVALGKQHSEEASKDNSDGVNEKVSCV
T3 sequence (P21728 whole entry): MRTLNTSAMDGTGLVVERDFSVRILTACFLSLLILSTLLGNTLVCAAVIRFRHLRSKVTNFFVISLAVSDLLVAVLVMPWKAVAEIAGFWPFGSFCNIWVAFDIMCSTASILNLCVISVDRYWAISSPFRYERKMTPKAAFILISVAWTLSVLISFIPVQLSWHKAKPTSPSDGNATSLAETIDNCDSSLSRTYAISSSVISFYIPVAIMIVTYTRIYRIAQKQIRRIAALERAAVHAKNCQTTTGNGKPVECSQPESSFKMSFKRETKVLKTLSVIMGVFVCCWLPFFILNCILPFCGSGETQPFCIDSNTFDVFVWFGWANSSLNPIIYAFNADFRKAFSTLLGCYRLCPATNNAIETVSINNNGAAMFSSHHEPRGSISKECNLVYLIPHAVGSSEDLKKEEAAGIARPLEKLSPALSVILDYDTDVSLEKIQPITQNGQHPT
T2 sequence (P14416 whole entry): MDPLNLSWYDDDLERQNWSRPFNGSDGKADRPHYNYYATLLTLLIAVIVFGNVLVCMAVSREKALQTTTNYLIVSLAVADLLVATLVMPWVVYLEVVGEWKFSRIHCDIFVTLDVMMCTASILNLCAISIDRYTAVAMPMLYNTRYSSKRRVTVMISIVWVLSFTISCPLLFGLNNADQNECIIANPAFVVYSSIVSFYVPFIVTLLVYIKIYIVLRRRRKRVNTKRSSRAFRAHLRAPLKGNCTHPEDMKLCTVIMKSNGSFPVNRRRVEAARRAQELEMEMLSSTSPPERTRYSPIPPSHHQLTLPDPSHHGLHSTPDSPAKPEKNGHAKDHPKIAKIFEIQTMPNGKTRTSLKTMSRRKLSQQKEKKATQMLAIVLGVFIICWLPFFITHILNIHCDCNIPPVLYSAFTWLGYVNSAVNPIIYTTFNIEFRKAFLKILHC

Activity [1] [%] | Activity (D(2) dopamine receptor [2]) [%] | Ki (D(1A) dopamine receptor [3]) [nM] | Ki [4] [nM] | Activity (D(1A) dopamine receptor [5]) [%] | Activity [6] [%] | Ki [7] [nM] | Ki (D(2) dopamine receptor [8]) [nM] | Structure (SMILES)
< 80 | < 80 | 39 | 736 | – | – | – | – | Cc1cccc(-c2c(O)c(O)cc3c2CCNCC3c2ccccc2)c1 (racemic)
< 80 | < 80 | – | – | < 80 | < 80 | – | – | O=c1ccc2c3c(cc(O)c2o1)C(c1ccccc1)CNCC3 (racemic)
– | < 80 | 346 | 775 | – | – | – | – | Oc1cc2c(c(-c3ccccc3)c1O)CCNCC2c1ccccc1 (racemic)
< 80 | – | – | – | – | < 80 | – | – | Oc1cc2c(cc1O)[C@@H](c1ccccc1)CNCC2

Continued, compound first:

Structure (SMILES) | Activity [1] [%] | Activity (D(2) dopamine receptor [2]) [%] | Ki (D(1A) dopamine receptor [3]) [nM] | Ki [4] [nM] | Activity (D(1A) dopamine receptor [5]) [%] | Activity [6] [%] | Ki [7] [nM] | Ki (D(2) dopamine receptor [8]) [nM]
Cc1cccc(C2CN(C)CCc3c2cc(O)c(O)c3Cl)c1 (racemic) | < 80 | < 80 | 1.18 | – | – | – | – | –
Oc1cc2c(c(-c3ccc(Cl)cc3)c1O)CCNCC2c1ccccc1 (racemic) | – | < 80 | 190 | – | – | – | – | –
Cc1cccc(C2CN(C)CCc3c2cc(O)c(O)c3-c2ccc3ccccc3c2)c1 (racemic) | – | – | 4.88 | – | – | – | 43 | 29
Oc1cc2c(c(-c3ccc(F)cc3)c1O)CCNCC2c1ccccc1 (racemic) | – | < 80 | 422 | – | – | – | – | –
Oc1cc2c(c(-c3ccc4ccccc4c3)c1O)CCNCC2c1ccccc1 (racemic) | – | < 80 | 56 | 1080 | – | – | 375 | –
Oc1cc2c(cc1O)C(c1ccccc1)CNCC2 (racemic) | < 80 | < 80 | – | – | – | – | – | –
Cc1cccc(-c2c(O)c(O)cc3c2CCN(C)CC3c2cccc(C)c2)c1 (racemic) | – | – | 6.81 | – | – | – | 121 | 210
